pEC50, pKd: −log10 of the molar value. Bridge positions count the residues as written; N and C are the ends. Square brackets hold non-standard residues; d marks the D form. Peptide text beside a SMILES is read from it. Pen = CC(C)(S)[C@H](N)C(=O)O; Sar = CNCC(=O)O

Experiment [1] concerns the target Type-1 angiotensin II receptor (Bos taurus) (UniProt P25104). The experiment can be described thus: Binding affinity was determined against Angiotensin II receptor, type 1.
The next experiment is filed under the species Oryctolagus cuniculus. The experiment can be described thus: Activity of compound in contraction assays performed using isolated rabbit aorta. The class given is functional. In outline: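 Rings (5 mm) cut from excised aorta, cleaned of adipose tissue, hung in 5 mL organ baths of continuously oxygenated Krebs solution at 37 °C, changed every 15 min. Initial tension 2 g, readjusted until stable (about 90 min equilibration) before testing.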

Chain of Type-1 angiotensin II receptor (Bos taurus) (P25104 whole entry, looked up): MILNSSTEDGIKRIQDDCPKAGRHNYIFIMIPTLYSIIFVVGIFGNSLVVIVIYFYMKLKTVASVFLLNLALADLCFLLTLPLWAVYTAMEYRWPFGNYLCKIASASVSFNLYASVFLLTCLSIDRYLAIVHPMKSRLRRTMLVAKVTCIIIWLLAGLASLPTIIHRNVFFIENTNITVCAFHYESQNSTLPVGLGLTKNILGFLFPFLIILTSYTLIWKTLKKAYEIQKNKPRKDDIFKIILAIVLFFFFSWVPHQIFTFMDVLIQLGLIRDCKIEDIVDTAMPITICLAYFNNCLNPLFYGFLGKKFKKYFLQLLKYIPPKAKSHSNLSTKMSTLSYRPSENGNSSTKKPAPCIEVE

The molecule `CNCC(=O)N[C@@H](CCCN=C(N)N)C(=O)N[C@H](C(=O)N[C@H](Cc1ccc(O)cc1)C(=O)N[C@@H]1CCC(=O)N[C@@H]2C[C@H](C(=O)N[C@H](Cc3ccccc3)C(=O)O)N(C2)C(=O)[C@@H](Cc2c[nH]cn2)NC1=O)C(C)C` gave a negative logarithm of the Kd (pKd) in experiment [1] below 5.00.

In the case of `CNCC(=O)N[C@@H](CCCN=C(N)N)C(=O)N[C@H](C(=O)N[C@H](Cc1ccc(O)cc1)C(=O)N1CCC[C@H]1C(=O)N[C@@H](Cc1c[nH]cn1)C(=O)N1CCC[C@H]1C(=O)N[C@@H](Cc1ccccc1)C(=O)O)C(C)C`, the pEC50 in the experiment listed under Oryctolagus cuniculus is 7.03.

With `CNCC(=O)N[C@@H](CCCN=C(N)N)C(=O)N[C@H](C(=O)N[C@@H](Cc1ccc(O)cc1)C(=O)N[C@H](C(=O)N[C@@H](Cc1c[nH]cn1)C(=O)N1CCC[C@H]1C(=O)N[C@@H](Cc1ccccc1)C(=O)O)C(C)C)C(C)C` (H-[Sar]RVYVHPF-OH), the pEC50 in the experiment listed under Oryctolagus cuniculus is 9.46.

For the molecule `CNCC(=O)N[C@@H](CCCNC(=N)N)C(=O)N[C@H](C(=O)N[C@@H](Cc1ccc(O)cc1)C(=O)N[C@H]1CSS[C@@H]2C[C@@H](C(=O)N[C@@H](Cc3ccccc3)C(=O)O)N(C2)C(=O)[C@H](Cc2cnc[nH]2)NC1=O)C(C)C`, the pKd in experiment [1] was below 5.00.

As to `CNCC(=O)N[C@@H](CCCNC(=N)N)C(=O)N[C@H](C(=O)N[C@@H](Cc1ccc(O)cc1)C(=O)N[C@H]1CSSC(C)(C)[C@@H](C(=O)N[C@@H](Cc2ccccc2)C(=O)O)NC(=O)[C@H](Cc2cnc[nH]2)NC1=O)C(C)C` (H-[Sar]RVYCH[Pen]F-OH; disulfide 5-7), the pKd in experiment [1] is below 5.00.

`CNCC(=O)N[C@@H](CCCNC(=N)N)C(=O)N[C@H](C(=O)N[C@H](Cc1ccc(O)cc1)C(=O)N1CCC[C@H]1C(=O)N[C@@H](Cc1cnc[nH]1)C(=O)N1CCC[C@H]1C(=O)N[C@@H](Cc1ccccc1)C(=O)O)C(C)C` had a negative logarithm of the Kd (pKd) in experiment [1] of 7.24.

The molecule `CNCC(=O)N[C@@H](CCCNC(=N)N)C(=O)N[C@H](C(=O)N[C@@H](Cc1ccc(O)cc1)C(=O)N[C@@H]1CC(=O)N[C@@H]2C[C@H](C(=O)N[C@@H](Cc3ccccc3)C(=O)O)N(C2)C(=O)[C@@H](Cc2cnc[nH]2)NC1=O)C(C)C` showed a pKd in experiment [1] below 5.00.

For the molecule `CNCC(=O)N[C@@H](CCCNC(=N)N)C(=O)N[C@H](C(=O)N[C@@H](Cc1ccc(O)cc1)C(=O)N[C@H]1CCSS[C@@H]2C[C@@H](C(=O)N[C@@H](Cc3ccccc3)C(=O)O)N(C2)C(=O)[C@H](Cc2cnc[nH]2)NC1=O)C(C)C`, in experiment [1], the pKd was 6.12.

`CNCC(=O)N[C@@H](CCCNC(=N)N)C(=O)N[C@H](C(=O)N[C@@H](Cc1ccc(O)cc1)C(=O)N[C@@H]1CSS[C@@H]2C[C@H](C(=O)N[C@@H](Cc3ccccc3)C(=O)O)N(C2)C(=O)[C@@H](Cc2cnc[nH]2)NC1=O)C(C)C` had a pKd in experiment [1] of 5.64.

In turn, `CNCC(=O)N[C@@H](CCCNC(=N)N)C(=O)N[C@H](C(=O)N[C@@H](Cc1ccc(O)cc1)C(=O)N[C@@H]1CCSS[C@@H]2C[C@H](C(=O)N[C@@H](Cc3ccccc3)C(=O)O)N(C2)C(=O)[C@@H](Cc2cnc[nH]2)NC1=O)C(C)C` had a pEC50 in the experiment listed under Oryctolagus cuniculus of 5.75. In experiment [1], this molecule gave a pKd of 7.70.

Regarding `CC[C@H](C)[C@H](NC(=O)[C@H](Cc1ccc(O)cc1)NC(=O)[C@@H](NC(=O)[C@H](CCCNC(=N)N)NC(=O)[C@@H](N)CC(=O)O)C(C)C)C(=O)N[C@@H](Cc1cnc[nH]1)C(=O)N1CCC[C@H]1C(=O)N[C@@H](Cc1ccccc1)C(=O)O` [ANGIOTENSIN II], in the experiment filed under Oryctolagus cuniculus, the pEC50 is 8.34.

The record behind these values is ChEMBL document CHEMBL1129368 (J Med Chem, 1996).
